Measurements reported in ChEMBL document CHEMBL3872252, “New bithiazolyl hydrazones: Novel synthesis, characterization and antitubercular evaluation” (Bioorg Med Chem Lett, 2017).
In brackets after ≈: the same amount, converted by molar mass.

Assays:
Escherichia coli [1] = assay: Growth inhibition of Escherichia coli at 3 ug/ml; format: functional; conditions: read-out: GI
How it was run: (§1)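 Screened against Gram-negative E. coli and P. aeruginosa and Gram-positive S. aureus and B. subtilis. Compound was tested at 3 µg/ml, and the read-out is percent growth inhibition.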

[2] = Cytotoxicity against human THP1 cells by MTT assay; format: toxicity, cell-based, THP-1
[3] = Selectivity index, ratio of GI50 for human HCT116 cells to MIC90 for Mycobacterium bovis BCG ATCC 35743 active stage; format: toxicity, cell-based, HCT-116; conditions: read-out: Selectivity Index
How it was run: (§2)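 Cytotoxicity was measured on human MCF-7, HCT116 and THP-1 cells by MTT assay, with paclitaxel as reference. GI50 is the concentration inhibiting 50% of cell growth. The selectivity index is GI50 for the given cell line divided by MIC90 for the given mycobacterial strain and stage.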

[4] = Selectivity index, ratio of GI50 for human THP1 cells to MIC90 for Mycobacterium bovis BCG ATCC 35743 active stage; format: toxicity, cell-based, THP-1; conditions: read-out: Selectivity Index; how it was run: as §2
Bacillus subtilis [5] = assay: Growth inhibition of Bacillus subtilis at 30 ug/ml; format: functional; conditions: read-out: GI
[6] = Antitubercular activity against Mycobacterium tuberculosis H37Ra ATCC 25177 dormant stage measured on day 12 by XTT reduction menadione based two-fold dilution assay; format: functional; conditions: ATCC 25177, 288 h
How it was run: (§3)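 M. tuberculosis H37Ra ATCC 25177 was exposed to 0.7–100 μg/mL in two-fold steps (0.7, 1.5, 3.1 … 100). Active stage was read after 8 days and dormant stage after 12 days of incubation. Inhibition was read by XTT reduction menadione assay (XRMA), absorbance 470 nm. MIC90 is the concentration giving ≥90% inhibition (µg/mL).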

[7] = Antitubercular activity against Mycobacterium tuberculosis H37Ra ATCC 25177 dormant stage infected in human THP1 cells measured on day 12 by nitrate reductase assay; format: functional, THP-1; conditions: ATCC 25177, 288 h
[8] = Antitubercular activity against Mycobacterium tuberculosis H37Ra ATCC 25177 active stage measured on day 8 by XTT reduction menadione based two-fold dilution assay; format: functional; conditions: ATCC 25177, 192 h; how it was run: as §3
Pseudomonas aeruginosa [9] = assay: Growth inhibition of Pseudomonas aeruginosa at 3 ug/ml; format: functional; conditions: read-out: GI; how it was run: as §1
Bacillus subtilis [10] = assay: Growth inhibition of Bacillus subtilis at 3 ug/ml; format: functional; conditions: read-out: GI; how it was run: as §1
Escherichia coli [11] = assay: Growth inhibition of Escherichia coli at 30 ug/ml; format: functional; conditions: read-out: GI
Staphylococcus aureus [12] = assay: Growth inhibition of Staphylococcus aureus at 30 ug/ml; format: functional; conditions: read-out: GI
[13] = Antitubercular activity against Mycobacterium tuberculosis H37Ra ATCC 25177 active stage infected in human THP1 cells measured on day 8 by nitrate reductase assay; format: functional, THP-1; conditions: ATCC 25177, 192 h
Bacillus subtilis [14] = assay: Antibacterial activity against Bacillus subtilis; format: functional
[15] = Selectivity index, ratio of GI50 for human HCT116 cells to MIC90 for Mycobacterium bovis BCG ATCC 35743 dormant stage; format: toxicity, cell-based, HCT-116; conditions: read-out: Selectivity Index
How it was run: (§4)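 Cytotoxicity was measured on human MCF-7, HCT116 and THP-1 cells by MTT assay, with paclitaxel as reference. The selectivity index is GI50 for the given cell line divided by MIC90 for the given mycobacterial strain and stage.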

[16] = Selectivity index, ratio of GI50 for human MCF7 cells to MIC90 for Mycobacterium bovis BCG ATCC 35743 active stage; format: toxicity, cell-based; conditions: read-out: Selectivity Index; how it was run: as §2
Escherichia coli [17] = assay: Antibacterial activity against Escherichia coli; format: functional
[18] = Cytotoxicity against human MCF7 cells by MTT assay; format: toxicity, cell-based
Escherichia coli [19] = assay: Growth inhibition of Escherichia coli at 10 ug/ml; format: functional; conditions: read-out: GI
Staphylococcus aureus [20] = assay: Growth inhibition of Staphylococcus aureus at 3 ug/ml; format: functional; conditions: read-out: GI; how it was run: as §1
Pseudomonas aeruginosa [21] = assay: Growth inhibition of Pseudomonas aeruginosa at 30 ug/ml; format: functional; conditions: read-out: GI
[22] = Selectivity index, ratio of GI50 for human HCT116 cells to MIC90 for Mycobacterium tuberculosis H37Ra ATCC 25177 dormant stage; format: toxicity, cell-based, HCT-116; conditions: read-out: Selectivity Index; how it was run: as §4
[23] = Selectivity index, ratio of GI50 for human HCT116 cells to MIC90 for Mycobacterium tuberculosis H37Ra ATCC 25177 active stage; format: toxicity, cell-based, HCT-116; conditions: read-out: Selectivity Index; how it was run: as §2
[24] = Selectivity index, ratio of GI50 for human THP1 cells to MIC90 for Mycobacterium tuberculosis H37Ra ATCC 25177 dormant stage; format: toxicity, cell-based, THP-1; conditions: read-out: Selectivity Index; how it was run: as §4
[25] = Selectivity index, ratio of GI50 for human MCF7 cells to MIC90 for Mycobacterium bovis BCG ATCC 35743 dormant stage; format: toxicity, cell-based; conditions: read-out: Selectivity Index; how it was run: as §4
[26] = Antitubercular activity against Mycobacterium bovis BCG ATCC 35743 active stage measured on day 8 by nitrate reductase based two-fold dilution assay; format: functional, Mycobacterium bovis BCG str. ATCC 35743; conditions: Mycobacterium tuberculosis variant bovis BCG, ATCC 35743, 192 h
[27] = Selectivity index, ratio of GI50 for human MCF7 cells to MIC90 for Mycobacterium tuberculosis H37Ra ATCC 25177 dormant stage; format: toxicity, cell-based; conditions: read-out: Selectivity Index; how it was run: as §4
[28] = Antitubercular activity against Mycobacterium bovis BCG ATCC 35743 dormant stage measured on day 12 by nitrate reductase based two-fold dilution assay; format: functional, Mycobacterium bovis BCG str. ATCC 35743; conditions: Mycobacterium tuberculosis variant bovis BCG, ATCC 35743, 288 h
[29] = Selectivity index, ratio of GI50 for human MCF7 cells to MIC90 for Mycobacterium tuberculosis H37Ra ATCC 25177 active stage; format: toxicity, cell-based; conditions: read-out: Selectivity Index; how it was run: as §2
[30] = Selectivity index, ratio of GI50 for human THP1 cells to MIC90 for Mycobacterium tuberculosis H37Ra ATCC 25177 active stage; format: toxicity, cell-based, THP-1; conditions: read-out: Selectivity Index; how it was run: as §2
Staphylococcus aureus [31] = assay: Growth inhibition of Staphylococcus aureus at 10 ug/ml; format: functional; conditions: read-out: GI
Pseudomonas aeruginosa [32] = assay: Growth inhibition of Pseudomonas aeruginosa at 10 ug/ml; format: functional; conditions: read-out: GI
Pseudomonas aeruginosa [33] = assay: Antibacterial activity against Pseudomonas aeruginosa; format: functional
[34] = Selectivity index, ratio of GI50 for human THP1 cells to MIC90 for Mycobacterium bovis BCG ATCC 35743 dormant stage; format: toxicity, cell-based, THP-1; conditions: read-out: Selectivity Index; how it was run: as §4
Bacillus subtilis [35] = assay: Growth inhibition of Bacillus subtilis at 10 ug/ml; format: functional; conditions: read-out: GI
[36] = Cytotoxicity against human HCT116 cells by MTT assay; format: toxicity, cell-based, HCT-116
Staphylococcus aureus [37] = assay: Antibacterial activity against Staphylococcus aureus; format: functional

## C/C(=N\Nc1nc(-c2ccc(C)cc2)cs1)c1sc(-c2ccccc2)nc1C
Escherichia coli [1]
  inhibition of growth at 3 µg/mL: 92.2%
[2]; THP1 cells
  GI50: > 100 µg/mL
[2]; thp-1
  GI90: > 100 µg/mL
[3]
  selectivity ratio: 5
[4]
  selectivity ratio: 5
Bacillus subtilis [5]
  inhibition of growth at 30 µg/mL: 96.9%
[6]
  IC50: 0.075 µg/mL (≈ 0.185 µM)
  MIC90: > 100 µg/mL
[7]
  MIC90: > 100 µg/mL
[8]
  IC50: 0.16 µg/mL (≈ 0.395 µM)
  MIC90: > 100 µg/mL
Pseudomonas aeruginosa [9]
  inhibition of growth at 3 µg/mL: 93.4%
Bacillus subtilis [10]
  inhibition of growth at 3 µg/mL: 91.3%
Escherichia coli [11]
  inhibition of growth at 30 µg/mL: 97%
Staphylococcus aureus [12]
  inhibition of growth at 30 µg/mL: 97.1%
[13]
  MIC90: > 100 µg/mL
Bacillus subtilis [14]
  IC50: 0.742 µg/mL (≈ 1.83 µM)
  MIC: 2.95 µg/mL (≈ 7.29 µM)
[15]
  selectivity ratio: 2
[16]
  selectivity ratio: 5
Escherichia coli [17]
  IC50: 0.454 µg/mL (≈ 1.12 µM)
  MIC: 1.43 µg/mL (≈ 3.53 µM)
[18]; MCF7 cells
  GI50: > 100 µg/mL
[18]; mcf7
  GI90: > 100 µg/mL
Escherichia coli [19]
  inhibition of growth at 10 µg/mL: 94.1%
Staphylococcus aureus [20]
  inhibition of growth at 3 µg/mL: 91.9%
Pseudomonas aeruginosa [21]
  inhibition of growth at 30 µg/mL: 98.8%
[22]
  selectivity ratio: 1
[23]
  selectivity ratio: 1
[24]
  selectivity ratio: 1
[25]
  selectivity ratio: 2
[26]
  IC50: 5.21 µg/mL (≈ 12.9 µM)
  MIC90: 19.7 µg/mL (≈ 48.6 µM)
[27]
  selectivity ratio: 1
[28]
  IC50: 5.29 µg/mL (≈ 13.1 µM)
  MIC90: 57.5 µg/mL (≈ 142 µM)
[29]
  selectivity ratio: 1
[30]
  selectivity ratio: 1
Staphylococcus aureus [31]
  inhibition of growth at 10 µg/mL: 94%
Pseudomonas aeruginosa [32]
  inhibition of growth at 10 µg/mL: 95.6%
Pseudomonas aeruginosa [33]
  IC50: 0.587 µg/mL (≈ 1.45 µM)
  MIC: 1.53 µg/mL (≈ 3.78 µM)
[34]
  selectivity ratio: 2
Bacillus subtilis [35]
  inhibition of growth at 10 µg/mL: 93.5%
[36]; HCT116 cells
  GI50: > 100 µg/mL
[36]; hct-116
  GI90: > 100 µg/mL
Staphylococcus aureus [37]
  IC50: 0.624 µg/mL (≈ 1.54 µM)
  MIC: 2.46 µg/mL (≈ 6.08 µM)
